Assays:
[1] = Inhibition of binding of biotinylated mouse BIM BH3-26mer peptide to GST-tagged mouse BCL-Xl delta C25 mutant by AlphaScreen/[…] assay
Method in brief: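 Bead-based AlphaScreen competition: compounds titrated by serial dilution from 150 µM against GST-BCL-XL ΔC25 (0.6 nM final) and biotinylated BIM BH3 26-mer (5.0 nM final). Anti-GST acceptor and streptavidin donor beads at 15 µg/mL each. Protein/acceptor and peptide/donor pairs pre-incubated 30 min. Compound plus protein complex 30 min, then peptide complex 4 h at room temperature. 1% DMSO final. IC50 from at least two separate experiments.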

[2] = Inhibition of binding of wild type mBIMBH3 peptide to human/mouse chimeric MCL1 by surface plasmon resonance competition experiment
Method in brief: (§1)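 Solution competition SPR: recombinant pro-survival protein (10 nM) incubated 2 h with compound (25–0.024 µM) in HEPES 10 mM, 150 mM NaCl, 3.4 mM EDTA, 0.005% Tween 20, pH 7.4. Mixture then injected over CM5 chip bearing immobilized wild-type mBIMBH3 26-mer, with inert mutant mBIMBH3 surface as reference. IC50 is the mean of three independent experiments ± SEM.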

[3] = molecular target: Bcl-2-like protein 2 (Homo sapiens, UniProt Q92843, A128E/C29S); assay: Inhibition of binding of wild type mBIMBH3 peptide to human Bcl-W delta C29 (C29S/A128E) mutant by surface plasmon resonance competition experiment; method in brief: as §1
Sequence of Bcl-2-like protein 2 (Q92843 2-193 C29S/A128E limits assumed): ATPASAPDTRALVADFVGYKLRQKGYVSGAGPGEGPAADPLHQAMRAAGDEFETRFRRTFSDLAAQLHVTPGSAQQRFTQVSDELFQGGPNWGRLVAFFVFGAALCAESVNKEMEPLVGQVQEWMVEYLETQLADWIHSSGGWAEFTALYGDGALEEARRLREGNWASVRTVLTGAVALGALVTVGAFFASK

[4] = Inhibition of binding of wild type mBIMBH3 peptide to human Bcl-2 delta C22 mutant by surface plasmon resonance competition experiment; method in brief: as §1
[5] = Inhibition of binding of wild type mBIMBH3 peptide to human Bcl-XL delta C24 mutant by surface plasmon resonance competition experiment; method in brief: as §1
[6] = molecular target: Bcl-2-related protein A1 (Mus musculus) (UniProt Q07440); assay: Inhibition of binding of wild type mBIMBH3 peptide to mouse Bcl-2-related protein A1 by surface plasmon resonance competition experiment
Sequence of Bcl-2-related protein A1 (Mus musculus) (Q07440 whole entry, looked up): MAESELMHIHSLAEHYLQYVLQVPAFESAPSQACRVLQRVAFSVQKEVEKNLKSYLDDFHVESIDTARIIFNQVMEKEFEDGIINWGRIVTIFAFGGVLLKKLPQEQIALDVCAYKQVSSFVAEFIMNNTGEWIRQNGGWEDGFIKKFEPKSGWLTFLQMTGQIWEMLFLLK

[7] = molecular target: T1, Bcl-2-like protein 1 (Homo sapiens, UniProt Q07817); assay: Direct binding affinity to Bcl-XL (unknown origin) pre-saturated with 26-mer-wt-Bim assessed as dissociation constant measured for 120 secs by surface plasmon resonance
T1 sequence (Q07817 whole entry): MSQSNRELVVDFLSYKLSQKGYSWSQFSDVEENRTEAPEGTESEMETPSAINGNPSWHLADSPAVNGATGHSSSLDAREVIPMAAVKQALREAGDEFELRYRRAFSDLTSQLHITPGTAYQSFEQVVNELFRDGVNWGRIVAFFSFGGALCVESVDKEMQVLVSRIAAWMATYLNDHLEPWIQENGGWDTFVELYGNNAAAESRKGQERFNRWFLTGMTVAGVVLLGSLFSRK
Method in brief: (§2)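 Biacore S51 direct binding. GST-BCL-XL captured on an amine-coupled anti-GST antibody surface (about 1200 RU), in phosphate buffer pH 7.4 with 150 mM NaCl, 1 mM EDTA, 0.03% Tween 20 and 5% DMSO. Each cycle, 30 nM wt-BIM 26-mer pre-blocks the groove on the reference spot. Double referencing, 4–6% DMSO solvent correction, 1:1 fit with mass transport; Kd = kd/ka.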

[8] = molecular target: T1, Bcl-2-like protein 1; assay: Direct binding affinity to free Bcl-XL (unknown origin) assessed as […] measured for 60 secs by surface plasmon resonance; method in brief: as §2

| Structure (SMILES) | IC50 [1] | other results |
| --- | --- | --- |
| CCCN(C(=O)N[C@@H](CSCC(C)C)C(=O)O)C(=O)c1cccc(C#Cc2ccc(Oc3ccccc3)cc2)c1 | > 150 µM |  |
| CCCN(C(=O)N[C@@H](CSCC(C)C)C(=O)O)C(=O)c1cccc(C#Cc2ccc(C(C)(C)C)cc2)c1 | > 150 µM |  |
| CCCN(C(=O)N[C@@H](Cc1ccc2ccccc2c1)C(=O)O)C(=O)c1cccc(-c2ccccc2)c1 | > 150 µM |  |
| CCCN(C(=O)N[C@@H](CCc1ccccc1)C(=O)O)C(=O)c1cccc(-c2ccccc2)c1 | > 150 µM |  |
| CCCN(C(=O)NC)C(=O)c1cccc(-c2ccccc2)c1 | > 150 µM |  |
| CCCN(C(=O)N[C@@H](CSCc1ccccc1)C(=O)O)C(=O)c1cccc(-c2ccc3ccccc3c2)c1 | 63 µM |  |
| CCCN(C(=O)N[C@@H](Cc1ccc(O)cc1)C(=O)O)C(=O)c1cccc(-c2ccccc2)c1 | > 150 µM |  |
| O=C(NS(=O)(=O)c1ccc(NCCSc2ccccc2)c([N+](=O)[O-])c1)c1ccc(-c2ccc(F)cc2)cc1 |  | IC50 [2]: 22 µM; IC50 [3]: > 25 µM; IC50 [4]: 14.7 µM; IC50 [5]: 0.196 µM; IC50 [6]: 14.2 µM |
| CCCN(C(=O)N[C@@H](CSCc1ccccc1)C(=O)OC)C(=O)c1cccc(-c2ccccc2)c1 | > 150 µM |  |
| CCCN(C(=O)N[C@@H](CSCc1ccccc1)C(=O)O)C(=O)c1cccc(-c2ccc(Cl)cc2)c1 | 86 µM |  |
| CCCN(C(=O)N[C@@H](CSCC(C)C)C(=O)O)C(=O)c1cccc(C#Cc2cccnc2)c1 | > 150 µM |  |
| CCCN(C(=O)N[C@@H](CSCc1ccccc1)C(=O)O)C(=O)c1cccc(Cc2ccccc2)c1 | > 150 µM |  |
| CCCN(C(=O)N[C@@H](CSCc1ccccc1)C(N)=O)C(=O)c1cccc(-c2ccccc2)c1 | > 150 µM |  |
| CCCN(C(=O)N[C@@H](Cc1c[nH]c2ccccc12)C(=O)O)C(=O)c1cccc(-c2ccccc2)c1 | 108 µM |  |
| CCCN(C(=O)N[C@@H](CSCc1ccccc1)C(=O)O)C(=O)c1cccc(-c2ccc(Cl)c(Cl)c2)c1 | 78 µM |  |
| CCCN(C(=O)N[C@@H](CSCc1ccccc1)C(=O)O)C(=O)c1cccc(-c2cccc3ccccc23)c1 | 62 µM |  |
| CCCN(C(=O)N[C@@H](CSCC(C)C)C(=O)O)C(=O)c1cccc(C#Cc2ccccc2)c1 | 15 µM |  |
| CCCN(C(=O)N[C@@H](CSCC(C)C)C(=O)O)C(=O)c1cccc(C#Cc2cccc(C)c2)c1 | 51 µM |  |
| CCCN(C(=O)N[C@@H](CC(C)C)C(=O)O)C(=O)c1cccc(-c2ccccc2)c1 | > 150 µM |  |
| CCCN(C(=O)N[C@@H](CSCc1ccc(OC)cc1)C(=O)O)C(=O)c1cccc(C#Cc2ccccc2)c1 | 21 µM |  |
| CCCN(C(=O)N[C@@H](CSCCc1ccccc1)C(=O)O)C(=O)c1cccc(C#Cc2ccccc2)c1 | 21 µM |  |
| CCN(C(=O)N[C@@H](CSCc1ccccc1)C(=O)O)C(=O)c1cccc(-c2ccccc2)c1 | 128 µM |  |
| CC(C)N(C(=O)N[C@@H](CSCc1ccccc1)C(=O)O)C(=O)c1cccc(-c2ccccc2)c1 | > 150 µM |  |
| CCC(C)N(C(=O)N[C@@H](CSCc1ccccc1)C(=O)O)C(=O)c1cccc(-c2ccccc2)c1 (some centres undefined) | > 150 µM |  |
| CCCN(C(=O)N[C@@H](CSCc1ccccc1-c1ccccc1)C(=O)O)C(=O)c1cccc(C#Cc2ccccc2)c1 | 146 µM |  |
| CCCN(C(=O)N[C@@H](CSCc1ccccc1)C(=O)O)C(=O)c1cccc(-c2ccc(C)cc2)c1 | 77 µM |  |

| Structure (SMILES) | IC50 [1] | other results |
| --- | --- | --- |
| CCCN(C(=O)N[C@@H](CSCC(C)C)C(=O)O)C(=O)c1cccc(C#Cc2ccncc2)c1 | > 150 µM |  |
| CCCN(C(=O)N[C@@H](Cc1ccccc1)C(=O)O)C(=O)c1cccc(-c2ccccc2)c1 | > 150 µM |  |
| CCCN(C(=O)N[C@@H](CSCc1ccccc1)C(=O)O)C(=O)c1cccc(-c2ccccc2)c1 | 109 µM |  |
| CCCN(C(=O)N[C@@H](CSCc1ccccc1)C(=O)O)C(=O)c1cccc(/C=C/c2ccccc2)c1 | 141 µM |  |
| CCCN(C(=O)N[C@@H](CSCc1ccccc1)C(=O)O)C(=O)c1cccc(-c2ccc(F)cc2)c1 | 125 µM |  |
| CCCSC[C@H](NC(=O)N(CCC)C(=O)c1cccc(C#Cc2ccccc2)c1)C(=O)O | 21 µM |  |
| CCCN(C(=O)N[C@@H](CSCCCc1ccccc1)C(=O)O)C(=O)c1cccc(C#Cc2ccccc2)c1 | 73 µM |  |
| CCCN(C(=O)N[C@@H](CSCc1ccccc1)C(=O)O)C(=O)c1cccc(-c2ccc(OC)cc2)c1 | > 150 µM |  |
| CCCN(C(=O)N[C@@H](CSCC(C)C)C(=O)O)C(=O)c1cccc(C#Cc2ccc(F)cc2)c1 | 9 µM |  |
| Cc1ccc(CN(C(=O)N[C@@H](CSCc2ccccc2)C(=O)O)C(=O)c2cccc(-c3ccccc3)c2)cc1 | > 150 µM |  |
| CCCN(C(=O)N[C@@H](CSCC1CCCCC1)C(=O)O)C(=O)c1cccc(C#Cc2ccccc2)c1 | 42 µM |  |
| CCCN(C(=O)N[C@@H](CSCC(C)C)C(=O)O)C(=O)c1cccc(C#Cc2ccc(C)cc2)c1 | 50 µM |  |
| CCCN(C(=O)N[C@@H](CSCc1ccccc1)C(=O)O)C(=O)c1cccc(CCc2ccccc2)c1 | 55 µM |  |
| O=C(O)[C@H](CSCc1ccccc1)NC(=O)N(Cc1ccccc1)C(=O)c1cccc(-c2ccccc2)c1 | > 150 µM |  |
| CCCN(C(=O)N[C@@H](CSCc1ccccc1)C(=O)O)C(=O)c1cccc(C#Cc2ccccc2)c1 | 35 µM |  |
| CCCCN(C(=O)N[C@@H](CSCc1ccccc1)C(=O)O)C(=O)c1cccc(-c2ccccc2)c1 | 138 µM |  |
| CCCN(C(=O)N[C@@H](CSCC(C)C)C(=O)O)C(=O)c1cccc(C#Cc2ccccc2C)c1 | 57 µM |  |
| CCCN(C(=O)N[C@@H](CSCC(C)C)C(=O)O)C(=O)c1cccc(C#Cc2cccc(F)c2)c1 | 69 µM |  |
| CCCN(C(=O)N[C@@H](CSc1ccccc1)C(=O)O)C(=O)c1cccc(C#Cc2ccccc2)c1 | 25 µM |  |
| CCCN(C(=O)N[C@@H](CSCc1ccc(Br)cc1)C(=O)O)C(=O)c1cccc(C#Cc2ccc(F)cc2F)c1 | 13 µM | Kd [7]: 4 µM; Kd [8]: 6.9 µM |
| CCCN(C(=O)N[C@@H](CSCC(C)C)C(=O)O)C(=O)c1cccc(C#Cc2ccccc2F)c1 | 39 µM |  |
| CCCN(C(=O)N[C@@H](CSCc1ccccc1)C(=O)O)C(=O)c1cccc(-c2ccccc2Cl)c1 | 102 µM |  |
| CCCN(C(=O)N[C@@H](CSC(C)C)C(=O)O)C(=O)c1cccc(C#Cc2ccccc2)c1 | 33 µM |  |
| CCCN(C(=O)NCCSCc1ccccc1)C(=O)c1cccc(-c2ccccc2)c1 | > 150 µM |  |
| CCCN(C(=O)N[C@@H](CSCC(C)C)C(=O)O)C(=O)c1cccc(C#Cc2ccc(F)cc2F)c1 | 22 µM | IC50 [2]: > 25 µM; IC50 [3]: > 25 µM; IC50 [4]: > 25 µM; IC50 [5]: 4.4 µM; Kd [7]: 2.1 µM; Kd [8]: 4.9 µM; IC50 [6]: > 25 µM |

From ChEMBL document CHEMBL3124762, “De-novo designed library of benzoylureas as inhibitors of BCL-XL: synthesis, structural and biochemical characterization” (J Med Chem, 2014)
